The source of these data is ChEMBL document CHEMBL1123876, “Effect of reductive alkylation of lysine in positions 6 and/or 8 on the histamine-releasing activity of luteinizing hormone-releasing hormone antagonists” (1987).

Each structure is given as a SMILES string. ≈ marks a conversion by molar mass, not a printed value. *1 amine or outer side, *2 acyl side, *3 side chain or, on linkers, in order; H or OH if unused. Where a SMILES comes first, the peptide text is derived from it. [ ]: non-standard residue; d: D form. X1 = O=C([C@@H](CCCCNC1CCCC1)N[*:1])[*:2]; X2 = O=C([C@H](CCCCNC1CCCC1)N[*:1])[*:2]; d2Nal = N[C@H](Cc1ccc2ccccc2c1)C(=O)O

Type in all cases: functional
For assay [1], the species on record is Rattus norvegicus. Put plainly: In vitro histamine releasing activity in rat peritoneal cells. Particulars: read-out: ED50 (the source's name). The gist of the method:
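Peritoneal cells from male Sprague-Dawley rats exposed in vitro to each analogue in a standard histamine-release assay. ED50 for histamine release is reported in μg/mL as mean ± standard error.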

The species entered for assay [2] is Rattus norvegicus. Put plainly: Antiovulatory activity in rat was expressed as percentage of (8) rats blocked at 3 ug/mL. The method in brief:
(§1)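 Standard antiovulatory assay in Sprague-Dawley rats; analogue given in a 40% propane-1,2-diol/0.9% saline vehicle.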

The species named for assay [3] is Rattus norvegicus. The assay is described as follows: Antiovulatory activity in rat was expressed as percentage of (9) rats blocked at 3 ug/mL. The method in brief:
as §1

Assay [4] is filed under the species Rattus norvegicus. Put plainly: Antiovulatory activity in rat was expressed as percentage of (10) rats blocked at 3 ug/mL. Set-up: unit: %. The method in brief:
as §1

The species entered for assay [5] is Rattus norvegicus. The assay is described as follows: Antiovulatory activity in rat was expressed as percentage of (9) rats blocked at 6 ug/mL. The gist of the method:
as §1

For assay [6], the species on record is Rattus norvegicus. The assay is described as follows: Antiovulatory activity in rat was expressed as percentage of rats blocked at 1 ug/mL (number of rats). The method in brief: as §1

As to `CCCC(CCC)NCCCC[C@H](NC(=O)[C@H](Cc1ccccc1)NC(=O)[C@@H](CCCN=C(N)N)NC(=O)[C@H](Cc1ccc(O)cc1)NC(=O)[C@H](CO)NC(=O)[C@@H](Cc1ccccc1)NC(=O)[C@@H](Cc1ccccc1)NC(=O)[C@@H](Cc1ccc2ccccc2c1)NC(C)=O)C(=O)N1CCC[C@H]1C(=O)N[C@H](C)C(=O)O`, the EC50 in assay [1] was found to be 4.6 µg/mL (≈ 3.07 µM). In addition, the Antiovulatory activity in assay [2] came out at 0.

With `CC(=O)N[C@H](Cc1ccc2ccccc2c1)C(=O)N[C@H](Cc1ccccc1)C(=O)N[C@H](Cc1ccccc1)C(=O)N[C@@H](CO)C(=O)N[C@@H](Cc1ccc(O)cc1)C(=O)N[C@H](CCCCNC(C)C)C(=O)N[C@@H](Cc1ccccc1)C(=O)N[C@@H](CCCCNC(C)C)C(=O)N1CCC[C@H]1C(=O)N[C@H](C)C(N)=O`, in assay [1], the EC50 is 6.48 µg/mL (≈ 4.45 µM). The Antiovulatory activity in assay [3] was determined as 89.

Take `CC(=O)N[C@H](Cc1ccc2ccccc2c1)C(=O)N[C@H](Cc1ccccc1)C(=O)N[C@H](Cc1ccccc1)C(=O)N[C@@H](CO)C(=O)N[C@@H](Cc1ccc(O)cc1)C(=O)N[C@H](CCCN=C(N)N)C(=O)N[C@@H](Cc1ccccc1)C(=O)N[C@@H](CCCCNCc1ccc(C)cc1)C(=O)N1CCC[C@H]1C(=O)N[C@H](C)C(=O)O`: the EC50 in assay [1] came to 33 µg/mL (≈ 21.9 µM). In assay [4], this compound registered an Antiovulatory activity of 10.

Regarding `CCCC(CCC)NCCCC[C@H](NC(=O)[C@H](Cc1ccccc1)NC(=O)[C@@H](CCCCNC(CCC)CCC)NC(=O)[C@H](Cc1ccc(O)cc1)NC(=O)[C@H](CO)NC(=O)[C@@H](Cc1ccccc1)NC(=O)[C@@H](Cc1ccccc1)NC(=O)[C@@H](Cc1ccc2ccccc2c1)NC(C)=O)C(=O)N1CCC[C@H]1C(=O)N[C@H](C)C(N)=O`, in assay [1], the EC50 came to 21.9 µg/mL (≈ 14 µM). For the same compound, the figures for the Antiovulatory activity in assay [5] and in assay [4] were 56 and 0, respectively.

As to `CC(=O)N[C@H](Cc1ccc2ccccc2c1)C(=O)N[C@H](Cc1ccccc1)C(=O)N[C@H](Cc1ccccc1)C(=O)N[C@@H](CO)C(=O)N[C@@H](Cc1ccc(O)cc1)C(=O)N[C@H](CCCN=C(N)N)C(=O)N[C@@H](Cc1ccccc1)C(=O)N[C@@H](CCCCNCc1c(C)cc(C)cc1C)C(=O)N1CCC[C@H]1C(=O)N[C@H](C)C(=O)O`, the EC50 in assay [1] came to 4.73 µg/mL (≈ 3.08 µM). In assay [4], the Antiovulatory activity was determined as 10.

On to `CC(=O)N[C@H](Cc1ccc2ccccc2c1)C(=O)N[C@H](Cc1ccccc1)C(=O)N[C@H](Cc1ccccc1)C(=O)N[C@@H](CO)C(=O)N[C@@H](Cc1ccc(O)cc1)C(=O)N[C@H](CCCCNC1CCCC1)C(=O)N[C@@H](Cc1ccccc1)C(=O)N[C@@H](CCCCNC1CCCC1)C(=O)N1CCC[C@H]1C(=O)N[C@H](C)C(N)=O` (Ac-[d2Nal][dF][dF]SY[X1]F[X2]P[dA]-NH2), for which the EC50 in assay [1] is 6.1 µg/mL (≈ 4.04 µM). This compound also came in with an Antiovulatory activity in assay [4] of 70.

For `CC(=O)N[C@H](Cc1ccc2ccccc2c1)C(=O)N[C@H](Cc1ccccc1)C(=O)N[C@H](Cc1ccccc1)C(=O)N[C@@H](CO)C(=O)N[C@@H](Cc1ccc(O)cc1)C(=O)N[C@H](CCCCNC1CCCCC1)C(=O)N[C@@H](Cc1ccccc1)C(=O)N[C@@H](CCCCNC1CCCCC1)C(=O)N1CCC[C@H]1C(=O)N[C@H](C)C(N)=O`, in assay [1], the EC50 was found to be 5.86 µg/mL (≈ 3.81 µM). Further, the Antiovulatory activity in assay [4] is 38.

For `CCCCC(CCCC)NCCCC[C@H](NC(=O)[C@H](Cc1ccccc1)NC(=O)[C@@H](CCCCNC(CCCC)CCCC)NC(=O)[C@H](Cc1ccc(O)cc1)NC(=O)[C@H](CO)NC(=O)[C@@H](Cc1ccccc1)NC(=O)[C@@H](Cc1ccccc1)NC(=O)[C@@H](Cc1ccc2ccccc2c1)NC(C)=O)C(=O)N1CCC[C@H]1C(=O)N[C@H](C)C(N)=O`, the EC50 in assay [1] is greater than 300 µg/mL. Besides, the Antiovulatory activity in assay [5] was found to be 0.

Take `CC(=O)N[C@H](Cc1ccc2ccccc2c1)C(=O)N[C@H](Cc1ccccc1)C(=O)N[C@H](Cc1ccccc1)C(=O)N[C@@H](CO)C(=O)N[C@@H](Cc1ccc(O)cc1)C(=O)N[C@H](CCCN=C(N)N)C(=O)N[C@@H](Cc1ccccc1)C(=O)N[C@@H](CCCCNCC(C)(C)C)C(=O)N1CCC[C@H]1C(=O)N[C@H](C)C(=O)O`: the EC50 in assay [1] amounted to 4.68 µg/mL (≈ 3.18 µM). The Antiovulatory activity in assay [6] was found to be 50; in assay [3], 89.
